Experiment [1] deals with Panc-1 cells. The experiment is described as follows: Annexin V-FITC/PI dual staining flow cytometry apoptosis assay. The format is cell-based, human. The settings on record: Panc-1, treated at IC50 concentration, 48 h. The essentials:
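Panc-1 cells were seeded, held overnight at 37 °C under 5% CO2, then exposed to test compound for 48 h. Untreated cells were the negative control. Cells were trypsinized, washed twice in PBS, pelleted at 1200 rpm and resuspended in binding buffer. Labelled annexin V and propidium iodide were added, and cells were incubated 15 min at room temperature in the dark. Flow cytometry followed.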

Experiment [2] relates to caspase-3, cleaved-caspase-3, pro-caspase-3 in Panc-1 cells. Briefly: Western blot analysis of caspase-3 proteins. It counts as cell-based, human. The following applies: Panc-1, IC50 concentration, 48 h. The essentials:
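Panc-1 cells were exposed to test compound and harvested after 48 h. Lysates were prepared in lysis buffer, and protein was quantified by Bradford assay. Proteins were separated on 15% SDS-PAGE, transferred to PVDF and probed with primary and secondary antibodies. β-actin was the loading control. Bands were detected by chemiluminescence and imaged.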
Background: A western blot detects proteins with antibodies after separation by electrophoresis.

Experiment [3] concerns normal human dermal fibroblast (HDF) cells. The experiment is described as follows: MTT cytotoxicity assay, normal HDF cells. The format is cell-based. The following applies: 48 h, read-out: In vitro antiproliferative effects (IC50) HDF. The essentials:
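Cells came from the National Cell Bank of Iran and were grown in RPMI-1640 or DMEM with 10% FBS at 37 °C, 5% CO2 and 100% humidity. Test compounds in 0.1% DMSO (n = 3) were incubated 48 h, then MTT for 3 h, with formazan OD read at 570 nm. Controls were 0.1% DMSO (negative) and etoposide (positive). IC50 came from dose–response curves, mean ± SE of at least three independent experiments.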
A general note: Tetrazolium assays rely on reduction of a dye to a coloured formazan, in cell work by metabolically active cells.

Experiment [4] deals with Panc-1 cells. The experiment is described as follows: Cell cycle analysis by PI staining flow cytometry. The format is cell-based, human. The settings on record: Panc-1, IC50 concentration, 48 h; control 1.82%. (A flow cytometer gives signals particle by particle.)

On to `O=c1[nH]nc(O)c2c(-c3cccc([N+](=O)[O-])c3)c3n(c12)CCn1cccc1-3` [7m, 11-Hydroxy-12-(3-nitrophenyl)-5,6-dihydropyrrolo[2″,1″:3′,4′]pyrazino[1′,2′:1,5] pyrrolo[2,3-d]pyridazin-8(9H)-one], for which the “necrosis (Q1)” value in the experiment on Panc-1 cells [1] (control 0.586) is reported as 0.851%. Further, in the experiment on Panc-1 cells [1] (control 4.12), the “early apoptosis (Q3)” value is listed as 5.56% and the “late apoptosis (Q2)” value came out at 5.45%. Further, in the experiment with Panc-1 cells [1] (control 91.2), the “live cells (Q4)” value amounted to 88.1%. Further, the “cell apoptosis (total apoptotic cells)” value with Panc-1 cells [1] (untreated cells 8.24%) amounted to 11.01%. Also, in experiment [2], the caspase-3 protein level result is given as “downregulation” and the pro-caspase-3 protein level result is “remained unchanged”. The IC50 in experiment [3] is over 100 µM. Besides, in the experiment on Panc-1 cells [4], the “proportion of cells in the sub-G1 phase” value was found to be 5.47%.

The term IC50 denotes the concentration that gives 50% inhibition.

Source of the values: paper PMC10653054 (ACS Omega, 2023).
